Laboratory results published in ChEMBL document CHEMBL3396953, “Design, synthesis and biological evaluation of a class of bioisosteric oximes of the novel dual peroxisome proliferator-activated receptor α/γ ligand LT175” (Eur J Med Chem, 2015).
Calls of active or inactive are those of the source. No cut-off for these calls is given here.

How the values were obtained:
Assay type in all cases: cell-based
[1] = molecular target: T1, Peroxisome proliferator-activated receptor alpha (Homo sapiens, UniProt Q07869); experiment: Agonist activity at GAL4-DNA binding domain fused human PPARalpha ligand binding domain expressed in human HepG2 cells assessed as receptor transactivation incubated for 20 hrs by luciferase reporter gene assay
T1 sequence (Q07869 whole entry): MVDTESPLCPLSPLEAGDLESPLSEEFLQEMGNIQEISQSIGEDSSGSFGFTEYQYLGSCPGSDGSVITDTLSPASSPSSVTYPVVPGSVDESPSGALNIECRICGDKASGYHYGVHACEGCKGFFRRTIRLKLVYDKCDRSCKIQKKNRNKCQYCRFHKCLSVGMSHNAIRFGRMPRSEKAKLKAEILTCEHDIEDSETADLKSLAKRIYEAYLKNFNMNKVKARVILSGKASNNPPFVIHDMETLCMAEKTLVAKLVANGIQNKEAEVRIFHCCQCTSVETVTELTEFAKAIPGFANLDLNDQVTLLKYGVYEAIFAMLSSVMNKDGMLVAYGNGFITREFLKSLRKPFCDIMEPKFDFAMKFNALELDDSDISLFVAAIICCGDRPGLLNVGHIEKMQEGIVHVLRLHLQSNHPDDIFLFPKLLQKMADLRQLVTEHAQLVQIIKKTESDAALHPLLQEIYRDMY
Outline: (§1)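 GAL4-PPARα-LBD chimera transiently expressed in HepG2 cells; 10⁵ cells/well seeded in triplicate, calcium-phosphate transfection after 24 h with GAL4-PPARα-LBD plasmid (30 ng), pGAL5TKpGL3 reporter (100 ng) and pCMVβgal (250 ng). Transfections repeated at least twice.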

[2] = molecular target: T2, Peroxisome proliferator-activated receptor alpha (Homo sapiens) (UniProt Q07869); experiment: Agonist activity at GAL4-DNA binding domain fused human PPARalpha ligand binding domain expressed in human HepG2 cells assessed as receptor transactivation incubated for 20 hrs by luciferase reporter gene assay relative to Wy-14,643
T2 sequence (whole entry): T1 sequence (Q07869 whole entry)
Outline: as §1, with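 “ng). Efficacy expressed as percentage of maximum fold induction obtained with reference agonist Wy-14,643.” for “ng).”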

[3] = molecular target: T3, Peroxisome proliferator-activated receptor gamma (Homo sapiens, UniProt P37231); experiment: Agonist activity at GAL4-DNA binding domain fused human PPARgamma ligand binding domain expressed in human HepG2 cells assessed as receptor transactivation incubated for 20 hrs by luciferase reporter gene assay
T3 sequence (P37231 whole entry): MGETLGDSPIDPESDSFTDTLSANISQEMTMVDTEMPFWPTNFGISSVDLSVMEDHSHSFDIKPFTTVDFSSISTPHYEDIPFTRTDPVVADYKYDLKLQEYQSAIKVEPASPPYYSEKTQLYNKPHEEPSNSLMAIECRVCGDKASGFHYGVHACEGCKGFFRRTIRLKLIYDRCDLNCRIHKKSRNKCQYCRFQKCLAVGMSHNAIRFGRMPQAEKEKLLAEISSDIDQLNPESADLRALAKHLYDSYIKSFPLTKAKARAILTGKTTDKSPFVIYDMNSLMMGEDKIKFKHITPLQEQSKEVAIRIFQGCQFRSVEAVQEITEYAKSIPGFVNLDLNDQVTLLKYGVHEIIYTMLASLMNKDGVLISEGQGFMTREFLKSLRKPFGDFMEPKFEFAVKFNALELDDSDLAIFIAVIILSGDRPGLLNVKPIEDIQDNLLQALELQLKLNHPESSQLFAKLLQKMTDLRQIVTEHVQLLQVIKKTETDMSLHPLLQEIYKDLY

[4] = molecular target: T4, PPAR alpha/gamma (Homo sapiens) (UniProt P37231+Q07869); experiment: Agonist activity at PPARalpha/PPARgamma in human […] cells assessed as increase in HMGCS2 gene expression at 25 uM incubated for 1 day by quantitative PCR method relative to untreated control
Outline: (§2)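 HepaRG cells grown two weeks in William's E medium with 10% FCS, insulin, glutamine and hydrocortisone, then two weeks more with 2% DMSO. Hepatocyte-like cells detached by mild trypsinization and seeded at 2.6 × 10⁴ cells/cm². After 24 h they were starved 16 h without DMSO/FCS, then exposed 24 h to ligand. Total RNA assayed by real-time qPCR; vehicle-treated control set to 1; duplicate samples; two-way ANOVA with Bonferroni.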

[5] = molecular target: T4, PPAR alpha/gamma (Homo sapiens); experiment: Agonist activity at PPARalpha/PPARgamma in human […] cells assessed as increase in ANGPTL4 gene expression at 25 uM incubated for 1 day by quantitative PCR method relative to untreated control; outline: as §2
[6] = molecular target: T4, PPAR alpha/gamma (Homo sapiens); experiment: Agonist activity at PPARalpha/PPARgamma in human […] cells assessed as increase in CD36 gene expression at 25 uM incubated for 1 day by quantitative PCR method relative to untreated control; outline: as §2
[7] = molecular target: T4, PPAR alpha/gamma (Homo sapiens); experiment: Agonist activity at PPARalpha/PPARgamma in human […] cells assessed as increase in FABP4 gene expression at 25 uM incubated for 1 day by quantitative PCR method relative to untreated control; outline: as §2
[8] = molecular target: T4, PPAR alpha/gamma (Homo sapiens); experiment: Agonist activity at PPARalpha/PPARgamma in human […] cells assessed as increase in FABP1 gene expression at 25 uM incubated for 1 day by quantitative PCR method relative to untreated control; outline: as §2
[9] = molecular target: T4, PPAR alpha/gamma (Homo sapiens); experiment: Agonist activity at PPARalpha/PPARgamma in human […] cells assessed as increase in CPT1A gene expression at 25 uM incubated for 1 day by quantitative PCR method relative to untreated control; outline: as §2

Structure (SMILES) | EC50 ([1]; read-out: EC50) [µM] | Emax [2] | EC50 ([3]; read-out: EC50) [µM] | also measured
O=C(O)[C@H](Cc1ccccc1)Oc1ccc(/C=N/O)cc1 | 5.5 | 98% | 28 | –
CCCO/N=C/c1ccc(O[C@@H](Cc2ccccc2)C(=O)O)cc1 | 3.8 | 91% | 3.8 | Activity [4]: Active; Activity [5]: Active; Activity [6]: Active; fold change (FC) [7]: 50; Activity [8]: Active; fold change (FC) [9]: 2
O=C(O)[C@H](Cc1ccccc1)Oc1ccc(-c2ccccc2)cc1 | – | 100% | – | –
O=C(O)C(Cc1ccccc1)Oc1ccc(/C=N/O)cc1 (racemic) | 7.75 | 91% | 43 | –
CO/N=C/c1ccc(OC(Cc2ccccc2)C(=O)O)cc1 (racemic) | 7.8 | 101% | 12.8 | –
CCCO/N=C/c1ccc(OC(Cc2ccccc2)C(=O)O)cc1 (racemic) | 7.3 | 96% | 7.9 | –
CCCCO/N=C/c1ccc(OC(Cc2ccccc2)C(=O)O)cc1 (racemic) | 3.9 | 68% | 3.65 | –
CCCCCCCO/N=C/c1ccc(OC(Cc2ccccc2)C(=O)O)cc1 (racemic) | – | – | – | EC50 ([1]; hepg2): Not Active
CC(C)O/N=C/c1ccc(OC(Cc2ccccc2)C(=O)O)cc1 (racemic) | 4.2 | 63% | 5.6 | –
CC(C)CO/N=C/c1ccc(OC(Cc2ccccc2)C(=O)O)cc1 (racemic) | 3.8 | 52% | 4.5 | –
O=C(O)C(Cc1ccccc1)Oc1ccc(/C=N/OCc2ccccc2)cc1 (racemic) | 6.8 | 58% | 2.1 | –
O=C(O)C(Cc1ccccc1)Oc1ccc(/C=N/OCCc2ccccc2)cc1 (racemic) | 2.2 | 48% | 1.8 | –
O=C(O)C(Cc1ccccc1)Oc1ccc(/C=N/OCCCc2ccccc2)cc1 (racemic) | 1.4 | 24% | 1.25 | –
C/C(=N\O)c1ccc(OC(Cc2ccccc2)C(=O)O)cc1 (racemic) | 5.2 | 68% | 9.4 | –
O=C(O)C(Cc1ccccc1)Oc1ccc(/C(=N/O)c2ccccc2)cc1 (racemic) | 1.2 | 78% | 12.4 | –
CCCO/N=C(\c1ccccc1)c1ccc(OC(Cc2ccccc2)C(=O)O)cc1 (racemic) | 2.1 | 24% | 1 | –
CCCO/N=C(/c1ccccc1)c1ccc(OC(Cc2ccccc2)C(=O)O)cc1 (racemic) | 0.22 | 59% | 0.68 | –
Cc1cccc(Nc2cc(Cl)nc(SCC(=O)O)n2)c1C [PIRINIXIC ACID] | – | – | – | EC50 ([3]; hepg2): Not Active
CN(CCOc1ccc(CC2SC(=O)NC2=O)cc1)c1ccccn1 (stereo unspecified) [ROSIGLITAZONE] | – | inactive | – | EC50 ([1]; hepg2): Not Active
